Results reported in ChEMBL document CHEMBL1126655, “Synthesis and antiviral activity of novel isonucleoside analogs” (J Med Chem, 1993).

Experiments:
Human alphaherpesvirus 1 [1] = assay: Antiviral activity against Herpes simplex virus-1 (thymidine kinase deficient strains isolated as BVaraU resistant mutants of HSV-1 (KOS)); format: functional; details: read-out: ID50 (the source's name)
Outline: (§1)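 WI-38 monolayers were infected, with virus adsorbed for 1–2 h. They were then overlaid with EMEM maintenance medium (1% carboxymethyl cellulose, 2.5% FBS) containing duplicate drug dilutions. Monolayers were stained after 4–6 days at 37 °C. ID50 was taken as the concentration giving 50% plaque reduction versus virus controls. Titrations were done in duplicate.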

Human alphaherpesvirus 3 = assay: Antiviral activity against Varicella zoster virus (Ellen strain); format: functional; details: read-out: ID50 (the source's name); outline: as §1
[2] = Antiviral activity against Herpes simplex virus-1 (KOS strain); format: functional; details: Human alphaherpesvirus 1; read-out: ID50 (the source's name); outline: as §1
Human alphaherpesvirus 1 [3] = assay: Antiviral activity against Herpes simplex virus-1 (Schooler strain); format: functional; details: read-out: ID50 (the source's name); outline: as §1
Human betaherpesvirus 5 = assay: Antiviral activity against Human cytomegalovirus (AD169 strain); format: functional; details: read-out: ID50 (the source's name); outline: as §1
Mus musculus [4] = assay: Day of death in lethal test against herpes simplex virus type-1 at 50 mg/kg/day; format: ADME, organism-based; details: in vivo
Outline: (§2)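 Female Swiss-Webster mice (20–23 g, 10 per group) were infected ip with 10^3 PFU HSV-1 Schooler in 0.3% BSA-PBS. Drug was given sc twice daily in PBS, starting 1 h postinfection, for 5 days. Survival was followed for 21 days. Mean day of death of dead animals was compared with placebo-treated infected controls by Student's t-test.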

Mus musculus [5] = assay: Number of survivors against Herpes simplex virus type-2 infection in mice at 100 mg/kg/day out of total 10 tested; format: functional
Outline: (§3)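 Female Swiss-Webster mice (20–23 g, 10 per group) were infected ip with 10^6 PFU HSV-2 Curtis in 0.3% BSA-PBS. Dosing was sc twice daily in PBS from 1 h postinfection for 5 days. Survival was recorded over 21 days. Mean day of death was computed for dead mice and compared with placebo-treated infected controls by Student's t-test.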

Mus musculus [6] = assay: Number of survivors against Herpes simplex virus type-2 infection in mice at 25 mg/kg/day out of total 10 tested; format: functional
Outline: (§4)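 Female Swiss-Webster mice (20–23 g), 10 per group, infected intraperitoneally with 10^6 PFU HSV-2 strain Curtis (Vero freeze-thaw extract) in 0.3% BSA-PBS. Drug given subcutaneously in PBS twice daily from 1 h postinfection for 5 days, doses 12.5–200 mg/kg/day. Survival followed 21 days; PD50 by probit analysis; mean day of death by Student's t-test versus placebo.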

Mus musculus [7] = assay: Number of survivors against Herpes simplex virus type-1 infection in mice at 200 mg/kg/day out of total 10 tested; format: functional; outline: as §2
Human alphaherpesvirus 2 = assay: Antiviral activity against Herpes simplex virus-2 (thymidine kinase deficient strains isolated as BVaraU resistant mutants of HSV-1 (KOS)); format: functional; details: read-out: ID50 (the source's name)
Mus musculus [8] = assay: Day of death in lethal test against herpes simplex virus type-2 at 50 mg/kg/day; format: ADME, organism-based; details: in vivo; outline: as §3
Mus musculus [9] = assay: Day of death in lethal test against herpes simplex virus type-1 at 12.5 mg/kg/day; format: ADME, organism-based; details: in vivo; outline: as §2
Mus musculus [10] = assay: Number of survivors against Herpes simplex virus type-1 infection in mice at 25 mg/kg/day out of total 10 tested; format: functional; outline: as §2
Mus musculus [11] = assay: Day of death in lethal test against herpes simplex virus type-2 at 100 mg/kg/day; format: ADME, organism-based; details: in vivo; outline: as §3
Mus musculus [12] = assay: Number of survivors against Herpes simplex virus type-1 infection in mice at 150 mg/kg/day out of total 10 tested; format: ADME, organism-based; details: in vivo; outline: as §2
Mus musculus [13] = assay: Day of death in lethal test against herpes simplex virus type-2 at 25 mg/kg/day; format: ADME, organism-based; details: in vivo; outline: as §3
Human alphaherpesvirus 1 [14] = assay: Antiviral activity against Herpes simplex virus-1 (Schooler); format: functional; details: read-out: ID50 (the source's name); outline: as §1
Mus musculus [15] = assay: Number of survivors against Herpes simplex virus type-2 infection in mice at 12.5 mg/kg/day out of total 10 tested; format: functional; outline: as §3
Mus musculus [16] = assay: Day of death in lethal test against herpes simplex virus type-2 at 12.5 mg/kg/day; format: ADME, organism-based; details: in vivo; outline: as §3
Vaccinia virus = assay: Antiviral activity against vaccinia virus (CL strain); format: functional; details: Orthopoxvirus vaccinia; read-out: ID50 (the source's name)
Mus musculus [17] = assay: Day of death in lethal test against herpes simplex virus type-1 at 100 mg/kg/day; format: ADME, organism-based; details: in vivo; outline: as §2
Mus musculus [18] = assay: Number of survivors against Herpes simplex virus type-1 infection in mice at 100 mg/kg/day out of total 10 tested; format: functional; outline: as §2
WI-38 = assay: Tested for growth inhibition againstWI-38 cells; format: functional; details: Homo sapiens, read-out: ID50 (the source's name)
Outline: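 WI-38 cells seeded at 1.2 × 10^6 per well, incubated overnight at 37 °C, then refed with growth medium (EMEM, 10% FBS) holding serial drug dilutions or none, for 3 more days at 37 °C. Quadruplicate cultures per concentration trypsinized and counted daily for viable cells by trypan blue exclusion.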

Mus musculus [19] = assay: Number of survivors against Herpes simplex virus type-2 infection in mice at 200 mg/kg/day out of total 10 tested; format: functional; outline: as §3
Mus musculus [20] = assay: Day of death in lethal test against herpes simplex virus type-1 at 150 mg/kg/day; format: functional; outline: as §2
Mus musculus [21] = assay: Protective dose against Herpes simplex virus type type -1 infection in mice at 200 mg/kg; format: functional; details: read-out: PD50
Outline: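 Female Swiss-Webster mice (20–23 g), 10 per group, infected intraperitoneally with 10^3 PFU HSV-1 strain Schooler (Vero freeze-thaw extract) in 0.3% BSA-PBS. Subcutaneous dosing in PBS twice daily from 1 h postinfection for 5 days, 12.5–200 mg/kg/day. Survival scored over 21 days; PD50 from survival by probit analysis.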

Mus musculus [22] = assay: Protective dose against Herpes simplex virus type type -2 infection in mice at 200 mg/kg; format: functional; details: read-out: PD50; outline: as §4
Mus musculus [23] = assay: Day of death in lethal test against herpes simplex virus type-1 at 25 mg/kg/day; format: ADME, organism-based; details: in vivo; outline: as §2

**Q.** Which IC50 (Human alphaherpesvirus 1 [1]) does the source give for `Cc1cn([C@@H]2CO[C@H](CO)[C@H]2CO)c(=O)[nH]c1=O` here?
**A.** The IC50 was greater than 400 µM.

**Q.** And the IC50 (Human alphaherpesvirus 3)?
**A.** Its IC50 is 20 µM.

**Q.** And the IC50 [2]?
**A.** The IC50 was 8 µM.

**Q.** What about the IC50 (Human alphaherpesvirus 1 [3]) of the same molecule?
**A.** Its IC50 is 4 µM.

**Q.** And the IC50 (Human betaherpesvirus 5)?
**A.** Its IC50 is greater than 400 µM.

**Q.** With `Nc1nc(O)c2ncn([C@@H]3CO[C@H](CO)[C@H]3CO)c2n1` as the molecule, how does the IC50 (Human alphaherpesvirus 1 [1]) read?
**A.** Its IC50 is 180 µM.

**Q.** And the “Mean day of death” value (Mus musculus [4])?
**A.** Its value is 10.1.

**Q.** And the No. of survivors (Mus musculus [5])?
**A.** The No. of survivors was 6.

**Q.** What about the No. of survivors (Mus musculus [6]) of the same molecule?
**A.** Its No. of survivors is 6.

**Q.** And the IC50 (Human alphaherpesvirus 3)?
**A.** Its IC50 is 40 µM.

**Q.** And the No. of survivors (Mus musculus [7])?
**A.** Its No. of survivors is 9.

**Q.** What about the IC50 (Human alphaherpesvirus 2) of the same molecule?
**A.** Its IC50 is 180 µM.

**Q.** What about the “Mean day of death” value (Mus musculus [8]) of the same molecule?
**A.** Its value is 10.9.

**Q.** What about the “Mean day of death” value (Mus musculus [9]) of the same molecule?
**A.** The value was 9.6.

**Q.** What about the IC50 [2] of the same molecule?
**A.** The IC50 was 7 µM.

**Q.** What about the No. of survivors (Mus musculus [10]) of the same molecule?
**A.** Its No. of survivors is 2.

**Q.** What about the “Mean day of death” value (Mus musculus [11]) of the same molecule?
**A.** Its value is 12.2.

**Q.** What about the No. of survivors (Mus musculus [12]) of the same molecule?
**A.** Its No. of survivors is 7.

**Q.** And the “Mean day of death” value (Mus musculus [13])?
**A.** The value was 12.5.

**Q.** What about the IC50 (Human alphaherpesvirus 1 [14]) of the same molecule?
**A.** The IC50 was 18 µM.

**Q.** And the No. of survivors (Mus musculus [15])?
**A.** The No. of survivors was 0.

**Q.** What about the “Mean day of death” value (Mus musculus [16]) of the same molecule?
**A.** The value was 10.3.

**Q.** What about the IC50 (Vaccinia virus) of the same molecule?
**A.** The IC50 was greater than 360 µM.

**Q.** And the “Mean day of death” value (Mus musculus [17])?
**A.** Its value is 14.7.

**Q.** And the No. of survivors (Mus musculus [18])?
**A.** The No. of survivors was 6.

**Q.** And the IC50 (WI-38)?
**A.** The IC50 was greater than 700 µM.

**Q.** And the IC50 (Human betaherpesvirus 5)?
**A.** Its IC50 is greater than 360 µM.

**Q.** And the No. of survivors (Mus musculus [19])?
**A.** The No. of survivors was 9.

**Q.** And the “Mean day of death” value (Mus musculus [20])?
**A.** The value was 12.3.

**Q.** And the ED50 (Mus musculus [21])?
**A.** Its ED50 is 84 mg/kg/day.

**Q.** What about the ED50 (Mus musculus [22]) of the same molecule?
**A.** The ED50 was 52 mg/kg/day.

**Q.** What about the “Mean day of death” value (Mus musculus [23]) of the same molecule?
**A.** The value was 9.1.
